In article PMC8341804 (RSC Chemical Biology, 2021):

Assays:
PKC = PKC substrate phosphorylation assay; type: cell-based; conditions: serum starved PC-3, 1, 2.5, 5 μM peptide 4 h, PMA 5 min; n = 3
How it was run: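 Serum-starved PC-3 cells were exposed to the test compound (1, 2.5 or 5 μM) or DMSO vehicle for 4 h. A catalytic PKC inhibitor reference was given at 500 nM for 90 min. Cells were then stimulated with 500 nM PMA for 5 min, harvested and analysed by western blot for PKC substrate phosphorylation; n = 3.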

PC-3 cells [1] = test: PMA induced cytoskeletal remodeling assay; type: cell-based; conditions: PC-3, serum starved 24 h, 5 μM peptide 4 h, 500 nM PMA 45 min
PC-3 cells [2] = test: Peptide uptake assay; type: cell-based; conditions: 5 μM FAM-labeled peptide, 4 h, fixed cells, fluorescence microscopy
How it was run: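 PC-3 cells were incubated with 5 μM 5(6)-carboxyfluorescein-labeled test compound for four hours, then imaged by fluorescence microscopy to assess intracellular distribution.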

[3] = biological target: Protein kinase C alpha type (Homo sapiens, UniProt P17252); test: Proteomic mass spectrometry of biotin-streptavidin pulldown; type: binding; conditions: 5 µM biotin labeled peptide, A549 lysate, LC-MS/MS
How it was run: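 Cell lysates were incubated for four hours with 5 μM biotin-labeled test compound or the corresponding scrambled control, with DMSO-treated lysate as negative control. Streptavidin–agarose beads were used for pulldown, and the eluates were analysed by mass spectrometry.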

Substance | phosphorylated PKC substrates (anti-PKC p-Serine substrate western blot) (PKC) | cell morphology after PMA stimulation (phase contrast) (PC-3 cells [1]) | cellular uptake / cell permeability (PC-3 cells [2]) | Present in pulldown: Protein kinase C alpha type (PRKCA) [3]
(5/6 FAM) - β-Ala - KAS(Nle)LCFKRRKK*AKA*K (sidechain bridge or staple) [CSTAD6] | dose dependent reduction | predominantly maintained a flat, elongated morphology | considerable permeation | –
(5/6 FAM) - β-Ala - KAS(Nle)LCFKRRK*AAK*LK (sidechain bridge or staple) [CSTAD5] | dose dependent reduction | predominantly maintained a flat, elongated morphology | considerable permeation | present
